Laboratory results as given in ChEMBL document CHEMBL1134621, “Discovery of 4-[(Z)-(4-bromophenyl)- (ethoxyimino)methyl]-1'-[(2,4-dimethyl-3- pyridinyl)carbonyl]-4'-methyl-1,4'- bipiperidine N-oxide (SCH 351125): an orally bioavailable human CCR5 antagonist for the treatment of HIV infection” (J Med Chem, 2001).

Legend:
[1] = target: C-C chemokine receptor type 5 (Homo sapiens, UniProt P51681); test: Inhibition of RANTES binding to C-C chemokine receptor type 5
[2] = test system: Human immunodeficiency virus 1; test: microbe, parasite or virus in culture; assay type: functional, organism-based; details: Human immunodeficiency virus 1, U-87 MG
Rattus norvegicus [3] = test: Area under curve (0-6 hr) value in rat at a concentration of 10 mg/kg after peroral administration.; assay type: ADME, organism-based; set-up: time < 6 hr, dose 10 mg/kg, route oral; details: in vivo, po
Rattus norvegicus [4] = test: Area under curve (0-6 hr) value in rat at a concentration of 10 mg/kg, peroral administration.; assay type: ADME, organism-based; set-up: time < 6 hr, dose 10 mg/kg, route oral; details: in vivo, po
Canis familiaris [5] = test: In vivo pharmacokinetic parameter, Area under curve (AUC) was measured in dog after 1 mg/kg iv administration
[6] = In vivo pharmacokinetic parameter, Area under curve (AUC) was measured in monkey after 2 mg/kg iv administration; details: simiiformes
Rattus norvegicus [7] = test: In vivo pharmacokinetic parameter, Area under curve (AUC) was measured in rat after 10 mg/kg iv administration; assay type: ADME, organism-based; set-up: dose 10 mg/kg, route intravenous
Procedure, shortened: (§1)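 Rat pharmacokinetics using the amorphous tartrate salt. Dosing was 10 mg/kg iv in 20% hydroxypropyl-β-cyclodextrin and 10 mg/kg po in 0.4% methylcellulose. […] Oral bioavailability was derived by comparing oral with iv exposure.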

[8] = Oral bioavailability was evaluated in monkey at a dose of 2 mg/kg; details: simiiformes, in vivo
[9] = In vivo pharmacokinetic parameter, half-life (t1/2) was measured in monkey after 2 mg/kg iv administration; details: simiiformes
[10] = In vivo pharmacokinetic parameter, half-life (t1/2) was measured in dog after 1 mg/kg iv administration
Rattus norvegicus [11] = test: Oral bioavailability was evaluated in rat at a dose of 10 mg/kg; assay type: ADME, organism-based; details: in vivo; procedure, shortened: as §1
[12] = In vivo pharmacokinetic parameter, half-life (t1/2) was measured in dog after 1 mg/kg iv administration; remark: listed apart in the source
[13] = In vivo pharmacokinetic parameter, half-life (t1/2) was measured in rat after 10 mg/kg iv administration; assay type: ADME, organism-based; set-up: dose 10 mg/kg, route intravenous; procedure, shortened: as §1
Canis familiaris [14] = test: Oral bioavailability was evaluated in dog at a dose of 3 mg/kg; details: in vivo

Sequence of C-C chemokine receptor type 5 (P51681 whole entry): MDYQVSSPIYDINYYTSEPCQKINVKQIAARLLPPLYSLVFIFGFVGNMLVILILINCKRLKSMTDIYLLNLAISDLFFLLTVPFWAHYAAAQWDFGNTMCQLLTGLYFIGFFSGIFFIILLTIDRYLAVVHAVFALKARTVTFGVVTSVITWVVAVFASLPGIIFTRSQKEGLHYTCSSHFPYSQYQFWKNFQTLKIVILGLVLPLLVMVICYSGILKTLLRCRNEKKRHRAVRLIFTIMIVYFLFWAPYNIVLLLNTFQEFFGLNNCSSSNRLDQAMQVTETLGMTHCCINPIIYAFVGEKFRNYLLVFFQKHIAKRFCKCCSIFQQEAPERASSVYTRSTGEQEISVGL

Ki [1] [nM]	IC50 [2] [nM]	AUC 0-6h (Rattus norvegicus [3]) [µg·h/mL]	other results	SMILES
29				Cc1cccc(C)c1C(=O)N1CCC(C)(N2CCC(Oc3ccc(Br)cc3)CC2)CC1
4.5	0.5	1.3		CO/N=C(\c1ccc(Br)cc1)C1CCN(C2(C)CCN(C(=O)c3c(C)cccc3N)CC2)CC1
	4	3		CO/N=C(\c1ccc(Br)cc1)C1CCN(C2(C)CCN(C(=O)c3c(C)cccc3O)CC2)CC1
18	5.6	2.4		CO/N=C(\c1ccc(Br)cc1)C1CCN(C2(C)CCN(C(=O)c3c(C)cc[n+]([O-])c3C)CC2)CC1
1.1	0.2	2.1		CCO/N=C(\c1ccc(Br)cc1)C1CCN(C2(C)CCN(C(=O)c3c(C)ccnc3C)CC2)CC1
	1.5	2.1		CON=C(c1ccc(Br)cc1)C1CCN(C2(C)CCN(C(=O)c3c(C)cccc3C)CC2)CC1
	5.5	0.15		Cc1cccc(C)c1C(=O)N1CCC(C)(N2CCC(Nc3ccc(Br)cc3)CC2)CC1
25	2.8	1.2		CO/N=C(/c1ccc(Br)cc1)C1CCN(C2(C)CCN(C(=O)c3c(C)cccc3C)CC2)CC1
3.4	0.6	0.61		CO/N=C(\c1ccc(Br)cc1)C1CCN(C2(C)CCN(C(=O)c3c(N)cccc3Cl)CC2)CC1
1.1	0.5	1.9		CO/N=C(\c1ccc(Br)cc1)C1CCN(C2(C)CCN(C(=O)c3c(C)ccnc3C)CC2)CC1
66	10		AUC 0-6h (Rattus norvegicus [4]): 0.04 µg·h/mL	Cc1cccc(C)c1C(=O)N1CCC(C)(N2CCC(Cc3ccc(Br)cc3)CC2)CC1
2	1.2	1.4		CO/N=C(/c1ccc(Br)cc1)C1CCN(C2CCN(C(=O)c3c(C)cccc3C)CC2)CC1
1.8	1.3	1		CCO/N=C(\c1ccc(Br)cc1)C1CCN(C2(C)CCN(C(=O)c3c(C)cccc3C)CC2)CC1
54	13			Cc1cccc(C)c1C(=O)N1CCC(C)(N2CCC(C(=O)c3ccc(Br)cc3)CC2)CC1
66				COc1ccc(S(=O)(=O)c2ccc(CC3CCN(C4CCN(C(=O)c5ccc(F)c6ccccc56)CC4)CC3)cc2)cc1
48	9.2			CCO/N=C(/c1ccc(Br)cc1)C1CCN(C2(C)CCN(C(=O)c3c(C)cccc3C)CC2)CC1
2.1	0.6	6.5	AUC (Canis familiaris [5]): 2.8 µg·h/mL; AUC [6]: 7.4 µg·h/mL; AUC (Rattus norvegicus [7]): 13 µg·h/mL; BA [8]: 52%; half-life [9]: 6 h; half-life [10]: 10 h; BA (Rattus norvegicus [11]): 63%; half-life [12]: 10 h; half-life [13]: 5 h; BA (Canis familiaris [14]): 92%	CCO/N=C(\c1ccc(Br)cc1)C1CCN(C2(C)CCN(C(=O)c3c(C)cc[n+]([O-])c3C)CC2)CC1 [ANCRIVIROC]
